Measured values: ChEMBL document CHEMBL3861994, “1,2,3-Triazole-based inhibitors of Porphyromonas gingivalis adherence to oral streptococci and biofilm formation” (Bioorg Med Chem, 2016)

Legend:
[1] = Inhibition of Porphyromonas gingivalis ATCC 33277 MFA interaction with Streptococcus gordonii DL1(1) antigen 1/2 assessed as inhibition of 5(6)-carboxyfluorescein N-hydroxysuccinimide ester-labeled Porphyromonas gingivalis ATCC 33277 cell adhesion to hexidium iodide-labeled Streptococcus gordonii DL1(1) by measuring inhibition of biofilm formation preincubated with Porphyromonas gingivalis ATCC 33277 for 30 mins followed by addition to Streptococcus gordonii DL1(1) culture measured after 22 hrs by laser scanning confocal microscopy; assay type: cell-based
In short: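 Hexidium iodide-labelled S. gordonii (OD600 0.8 in PBS, pH 7.2) was bound to coverslips for 24 h, anaerobic, 37 °C. Carboxyfluorescein-labelled P. gingivalis (OD600 0.4) was preincubated 30 min at room temperature with compound (0–60 μM final, from 1000X DMSO stock), added, then incubated 22 h anaerobically. After fixation, confocal z-stacks (488/552 nm) were taken. IC50 is 50% reduction of the green/red fluorescence ratio; triplicates, three independent experiments.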

[2] = Cytotoxicity against gingival epithelial cells (unknown origin); assay type: toxicity, cell-based; conditions: epithelial cell
Streptococcus gordonii [3] = assay: Growth inhibition of Streptococcus gordonii at 60 uM measured after 24 hrs; conditions: read-out: GI
Porphyromonas gingivalis [4] = assay: Growth inhibition of Porphyromonas gingivalis at 60 uM measured after 24 hrs
Streptococcus gordonii [5] = assay: Growth inhibition of Streptococcus gordonii at 40 uM measured after 24 hrs; conditions: read-out: GI
Porphyromonas gingivalis [6] = assay: Growth inhibition of Porphyromonas gingivalis at 40 uM measured after 24 hrs

| Compound | IC50 [1] | Activity [2] | inhibition at 60 µM (Streptococcus gordonii [3]) | growth inhibition (GI) (Porphyromonas gingivalis [4]) | inhibition at 40 µM (Streptococcus gordonii [5]) | growth inhibition (GI) (Porphyromonas gingivalis [6]) |
| --- | --- | --- | --- | --- | --- | --- |
| CCCCCc1ccc(-c2cn(-c3cccc(-c4nc(-c5ccc(OC)cc5)c(-c5ccc(OC)cc5)o4)c3)nn2)cc1 | > 60 µM | Toxic |  |  |  |  |
| COc1ccc2cc(-c3cn(Cc4nc(-c5ccc(F)cc5)c(-c5ccc(F)cc5)o4)nn3)ccc2c1 | 29.3 µM | Toxic | 0.2% | -3.3% |  |  |
| COc1ccccc1-c1cn(Cc2nc(-c3ccccc3)c(-c3ccccc3)o2)nn1 | > 60 µM | Toxic |  |  |  |  |
| CC(C)CCNc1nc(NCCC(C)C)nc(-c2cn(Cc3nc(-c4ccccc4)c(-c4ccccc4)o3)nn2)n1 | 36.9 µM | Toxic | 6.8% | 72.8% |  |  |
| Clc1ccc(-c2nc(Cn3cc(-c4cccnc4)nn3)oc2-c2ccc(Cl)cc2)cc1 | > 60 µM | Toxic |  |  |  |  |
| COc1ccccc1-c1cn(Cc2nc(-c3ccc(Br)cc3)c(-c3ccc(Br)cc3)o2)nn1 | 43 µM | Toxic | 11.1% | -12.4% |  |  |
| COc1ccc(-c2nc(-c3cccc(-n4cc(-c5ccccc5OC)nn4)c3)oc2-c2ccc(OC)cc2)cc1 | 15.4 µM | Toxic |  |  | 0.8% | -6.2% |
| Fc1cccc(-c2cn(Cc3nc(-c4ccc(Cl)cc4)c(-c4ccc(Cl)cc4)o3)nn2)c1 | > 60 µM | Toxic |  |  |  |  |
| Cc1ccccc1-c1cn(Cc2nc(-c3ccccc3)c(-c3ccccc3)o2)nn1 | > 56.3 µM | Toxic |  |  |  |  |
| COc1ccccc1-c1cn(Cc2nc(-c3ccc(F)cc3)c(-c3ccc(F)cc3)o2)nn1 | > 60 µM | Toxic |  |  |  |  |
| Fc1ccc(-c2nc(Cn3cc(-c4ccccc4C(F)(F)F)nn3)oc2-c2ccc(F)cc2)cc1 | > 60 µM | Toxic |  |  |  |  |
| Brc1ccc(-c2nc(Cn3cc(-c4cccnc4)nn3)oc2-c2ccc(Br)cc2)cc1 | 50.9 µM | Toxic |  |  |  |  |
| Fc1ccc(-c2nc(-c3ccc(-n4cc(-c5cccnc5)nn4)cc3)oc2-c2ccc(F)cc2)cc1 | 25.6 µM | Toxic |  |  |  |  |
| COc1ccccc1-c1cn(-c2ccc(-c3nc(-c4ccc(Cl)cc4)c(-c4ccc(Cl)cc4)o3)cc2)nn1 | 37.3 µM | Toxic |  |  |  |  |
| COc1ccc2cc(-c3cn(-c4ccc(-c5nc(-c6ccc(F)cc6)c(-c6ccc(F)cc6)o5)cc4)nn3)ccc2c1 | 52.2 µM | Toxic |  |  |  |  |
| COc1ccc(-c2nc(-c3cccc(-n4cc(-c5ccccc5C(F)(F)F)nn4)c3)oc2-c2ccc(OC)cc2)cc1 | 27 µM | Toxic |  |  | -9.7% | -1.6% |
| FC(F)(F)c1ccccc1-c1cn(Cc2nc(-c3ccc(Br)cc3)c(-c3ccc(Br)cc3)o2)nn1 | > 60 µM | Toxic |  |  |  |  |
| Fc1cccc(-c2cn(Cc3nc(-c4ccc(Br)cc4)c(-c4ccc(Br)cc4)o3)nn2)c1 | > 60 µM | Toxic |  |  |  |  |
| Brc1ccc(-c2nc(-c3cccc(-n4cc(-c5cccnc5)nn4)c3)oc2-c2ccc(Br)cc2)cc1 | 31 µM | Toxic |  |  |  |  |
| COc1ccc2cc(-c3cn(Cc4nc(-c5ccccc5)c(-c5ccccc5)o4)nn3)ccc2c1 | > 60 µM | Toxic |  |  |  |  |
| COc1ccc(-c2nc(-c3cccc(-n4cc(-c5cccnc5)nn4)c3)oc2-c2ccc(OC)cc2)cc1 | 57.7 µM | Toxic |  |  |  |  |
| CCCCCc1ccc(-c2cn(Cc3nc(-c4ccccc4)c(-c4ccccc4)o3)nn2)cc1 | 35.5 µM | Toxic | 6.6% | -14.5% |  |  |
| Fc1ccc(-c2nc(-c3ccc(-n4cc(-c5ccccc5C(F)(F)F)nn4)cc3)oc2-c2ccc(F)cc2)cc1 | 12.8 µM | Toxic |  |  | -11% | 0.1% |

| Compound | IC50 [1] | Activity [2] | inhibition at 60 µM (Streptococcus gordonii [3]) | growth inhibition (GI) (Porphyromonas gingivalis [4]) | inhibition at 40 µM (Streptococcus gordonii [5]) | growth inhibition (GI) (Porphyromonas gingivalis [6]) |
| --- | --- | --- | --- | --- | --- | --- |
| FC(F)(F)c1ccccc1-c1cn(-c2cccc(-c3nc(-c4ccc(Br)cc4)c(-c4ccc(Br)cc4)o3)c2)nn1 | 15.2 µM | Toxic |  |  | 2% | -0.6% |
| COc1ccc(-c2nc(-c3cccc(-n4cc(-c5cccc(F)c5)nn4)c3)oc2-c2ccc(OC)cc2)cc1 | 5.9 µM | Toxic |  |  | -9.1% | -2.6% |
| COc1ccc2cc(-c3cn(-c4ccc(-c5nc(-c6ccc(Cl)cc6)c(-c6ccc(Cl)cc6)o5)cc4)nn3)ccc2c1 | 32.4 µM | Toxic |  |  |  |  |
| Fc1ccc(-c2nc(Cn3cc(-c4cccnc4)nn3)oc2-c2ccc(F)cc2)cc1 | 59.8 µM | Toxic |  |  |  |  |
| Fc1cccc(-c2cn(Cc3nc(-c4ccccc4)c(-c4ccccc4)o3)nn2)c1 | > 60 µM | Toxic |  |  |  |  |
| FC(F)(F)c1ccccc1-c1cn(Cc2nc(-c3ccc(Cl)cc3)c(-c3ccc(Cl)cc3)o2)nn1 | 56.7 µM | Toxic |  |  |  |  |
| Fc1ccc(-c2nc(Cn3cc(-c4cccc(F)c4)nn3)oc2-c2ccc(F)cc2)cc1 | > 60 µM | Toxic |  |  |  |  |
| FC(F)(F)c1cc(-c2cn(Cc3nc(-c4ccccc4)c(-c4ccccc4)o3)nn2)cc(C(F)(F)F)c1 | > 60 µM | Toxic |  |  |  |  |
| FC(F)(F)c1ccccc1-c1cn(Cc2nc(-c3ccccc3)c(-c3ccccc3)o2)nn1 | > 60 µM | Toxic |  |  |  |  |
| COc1ccc2cc(-c3cn(Cc4nc(-c5ccc(Cl)cc5)c(-c5ccc(Cl)cc5)o4)nn3)ccc2c1 | 5.3 µM | Toxic | -3.8% | 0.3% |  |  |
| COc1ccc(-c2nc(-c3cccc(-n4cc(-c5ccc(Oc6ccccc6)cc5)nn4)c3)oc2-c2ccc(OC)cc2)cc1 | > 60 µM | Toxic |  |  |  |  |
| Fc1cccc(-c2cn(-c3ccc(-c4nc(-c5ccc(Cl)cc5)c(-c5ccc(Cl)cc5)o4)cc3)nn2)c1 | 15.7 µM | Toxic |  |  |  |  |
| FC(F)(F)c1ccccc1-c1cn(-c2ccc(-c3nc(-c4ccc(Cl)cc4)c(-c4ccc(Cl)cc4)o3)cc2)nn1 | 25.1 µM | Toxic |  |  |  |  |
| COc1ccccc1-c1cn(Cc2nc(-c3ccc(Cl)cc3)c(-c3ccc(Cl)cc3)o2)nn1 | 56.8 µM | Toxic | 6.6% | -19.6% |  |  |
| c1ccc(Oc2ccc(-c3cn(Cc4nc(-c5ccccc5)c(-c5ccccc5)o4)nn3)cc2)cc1 | > 60 µM | Toxic |  |  |  |  |
| Fc1ccc(-c2cn(Cc3nc(-c4ccccc4)c(-c4ccccc4)o3)nn2)cc1 | > 60 µM | Toxic |  |  |  |  |
| Clc1ccc(-c2nc(-c3ccc(-n4cc(-c5cccnc5)nn4)cc3)oc2-c2ccc(Cl)cc2)cc1 | 40.9 µM | Toxic |  |  |  |  |
| COc1ccc2cc(-c3cn(Cc4nc(-c5ccc(Br)cc5)c(-c5ccc(Br)cc5)o4)nn3)ccc2c1 | 33.4 µM | Toxic | -8.6% | -9.9% |  |  |
| COc1ccc2cc(-c3cn(-c4cccc(-c5nc(-c6ccc(Br)cc6)c(-c6ccc(Br)cc6)o5)c4)nn3)ccc2c1 | 20.3 µM | Toxic |  |  |  |  |
| Fc1ccc(-c2nc(-c3ccc(-n4cc(-c5cccc(F)c5)nn4)cc3)oc2-c2ccc(F)cc2)cc1 | 51.5 µM | Toxic |  |  |  |  |
| COc1ccc(-c2nc(-c3cccc(-n4cc(-c5cc(C(F)(F)F)cc(C(F)(F)F)c5)nn4)c3)oc2-c2ccc(OC)cc2)cc1 | 47.4 µM | Toxic |  |  |  |  |
| c1ccc(-c2nc(Cn3cc(-c4cccnc4)nn3)oc2-c2ccccc2)cc1 | > 60 µM | Toxic |  |  |  |  |
